Data taken from ChEMBL document CHEMBL1148342, “Synthesis, X-ray crystal structures, stabilities, and in vitro cytotoxic activities of new heteroarylacrylonitriles” (J Med Chem, 2004).

What was measured:
5637 [1] = test: Cytotoxic activity against human 5637 cell line at 20 uM expressed as percent growth value; type: functional
Outline: (§1)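 Cells in RPMI-1640 with 10% FCS were seeded (1000 cells/well; KYSE-510 500, LCLC-103H 250), then exposed 24 h later for 96 h. Read-out was crystal violet staining of glutaraldehyde-fixed cells at OD 570 nm. Growth (%) = (OD treated − OD at drug addition)/(OD control − OD at drug addition) × 100.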

5637 [2] = test: Growth inhibition against human 5637 cell lines; type: functional, cell-based; conditions: Homo sapiens
Outline: (§2)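 Cells were grown in RPMI-1640 with 2 g/L NaHCO3 and 10% FCS at 37 °C in 5% CO2, seeded at 1000 cells/well, and dosed 24 h later at five geometric dilutions for 96 h of continuous exposure. Cells were then glutaraldehyde-fixed and stained with crystal violet, with OD read at 570 nm. IC50 was taken from the dose–response data.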

KYSE-70 cell line [3] = test: Cytotoxic activity against human KYSE-70 cell line at 20 uM expressed as percent growth value; type: functional; outline: as §1
LCLC-103H cell line = test: Growth inhibition against human LCLC-103H cell lines; type: functional, cell-based; conditions: Homo sapiens, LCLC-103H
Outline: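 LCLC-103H cells were grown in RPMI-1640 with 2 g/L NaHCO3 and 10% FCS (5% CO2, 37 °C) and plated at 250 cells/well. After 24 h, five geometric dilutions were applied continuously for 96 h. Fixation was with glutaraldehyde, followed by crystal violet staining and OD at 570 nm. IC50 came from the dose–response curves.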

RT-4 = test: Growth inhibition against human RT-4 cell lines; type: functional, cell-based; conditions: Homo sapiens, RT-4; outline: as §2
SISO [4] = test: Cytotoxic activity against human SISO cell line at 20 uM; type: functional; outline: as §1
TERT-RPE1 = test: Compound was tested for growth inhibition against human h-TERTRPE1 cell lines; type: functional, cell-based; conditions: Homo sapiens, RPE-1
Outline: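 The noncancerous hTERT-immortalized epithelial line h-TERT-RPE1 was grown in DMEM/F-12 with 2 g/L NaHCO3 and 10% FCS (37 °C, 5% CO2) and seeded at 1000 cells/well. Substance was added 24 h later at five geometric dilutions for 96 h continuously. The read-out was crystal violet staining after glutaraldehyde fixation, OD 570 nm, with IC50 from dose–response.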

DAN-G = test: Growth inhibition against human DAN-G cell lines; type: functional, cell-based; conditions: Homo sapiens, DAN-G; outline: as §2
KYSE-70 cell line [5] = test: Growth inhibition against human KYSE-70 cell lines; type: functional, cell-based; conditions: Homo sapiens, KYSE-70; outline: as §2
MCF7 = test: Growth inhibition against human MCF-7 cell lines; type: functional, cell-based; conditions: Homo sapiens, MCF7
Outline: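 MCF-7 was cultured in RPMI-1640 with 2 g/L NaHCO3, 10% FCS, 1 mM pyruvate, MEM salts and amino acids. Plating was 1000 cells/well, then after 24 h, 96 h of continuous exposure at five geometric dilutions. Crystal violet staining of glutaraldehyde-fixed cells was read at 570 nm, and IC50 was derived from the dose–response data.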

SISO [6] = test: Growth inhibition against human SISO cell lines; type: functional, cell-based; conditions: Homo sapiens, SISO; outline: as §2

| Compound | Activity 5637 [1] | IC50 5637 [2] | Activity (KYSE-70 cell line [3]) | IC50 (LCLC-103H cell line) | IC50 (RT-4) | Activity (SISO [4]) | IC50 (TERT-RPE1) | IC50 (DAN-G) | IC50 (KYSE-70 cell line [5]) | IC50 (MCF7) | IC50 (SISO [6]) |
| --- | --- | --- | --- | --- | --- | --- | --- | --- | --- | --- | --- |
| O=[N+]([O-])c1ccc(/C=C/c2nc3ccccc3[nH]2)s1 | 0 | 0.27 µM | 0.7 | 0.56 µM | 0.89 µM | -1.8 | 0.21 µM |  |  |  |  |
| C/C(=C\c1ccc([N+](=O)[O-])s1)c1nc2ccccc2[nH]1 | 0.5 | 3.65 µM | 2.4 | 0.44 µM | 4.67 µM | -1.3 |  | 3.73 µM | 5.11 µM | 2.97 µM | 3.28 µM |
